The results in this text go back to ChEMBL document CHEMBL3779800 (ACS Med Chem Lett, 2016).

Broadly, the Ki is a measure of affinity in units of concentration, obtained from inhibition or displacement.

For one series, the species on record is Homo sapiens. Description: Selectivity index, ratio of Ki for recombinant human MAO-A to Ki for recombinant human MAO-B. The method, boiled down:
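SI is Ki(MAO-A)/Ki(MAO-B). Each Ki comes from the Amplex Red H2O2 assay with p-tyramine substrate and is the mean ± SEM of three independent experiments. Racemates were tested. A lower SI indicates MAO-A preference and a higher SI indicates MAO-B preference.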
As for `CCOC(=O)N1N=C(c2ccc(O)c(OC)c2)CC1c1ccccc1` (racemic), the Ratio Ki was 0.002.
On to `COc1cc(C2=NN(C(=O)Oc3ccccc3)C(c3ccccc3)C2)ccc1O` (racemic), for which the Ratio Ki was 0.073.
As for `COc1cc(C2=NN(C(N)=S)C(c3ccccc3)C2)ccc1O` (racemic), the Ratio Ki was found to be 0.928.
On to `COc1cc(C2=NN(C(=N)N)C(c3ccccc3)C2)ccc1O` (racemic), for which the Ratio Ki was 0.047.
The same measure, in the same setting: for `COc1cc(C2=NN(C(=O)c3ccccc3)C(c3ccccc3)C2)ccc1O` (racemic) the value was 0.104; for `COc1cc(C2=NNC(c3ccccc3)C2)ccc1O` (racemic), 14.3.
Take `COc1cc(C2=NN(C(=S)Nc3ccccc3)C(c3ccccc3)C2)ccc1O` (racemic): the Ratio Ki was found to be 0.035.
On to `COc1cc(C2=NN(S(=O)(=O)c3ccc(C)cc3)C(c3ccccc3)C2)ccc1O` (racemic), for which the Ratio Ki stood at 1.02e-05.

A further series deals with T1, Amine oxidase [flavin-containing] A (Homo sapiens, UniProt P21397).
T1 sequence (P21397 whole entry): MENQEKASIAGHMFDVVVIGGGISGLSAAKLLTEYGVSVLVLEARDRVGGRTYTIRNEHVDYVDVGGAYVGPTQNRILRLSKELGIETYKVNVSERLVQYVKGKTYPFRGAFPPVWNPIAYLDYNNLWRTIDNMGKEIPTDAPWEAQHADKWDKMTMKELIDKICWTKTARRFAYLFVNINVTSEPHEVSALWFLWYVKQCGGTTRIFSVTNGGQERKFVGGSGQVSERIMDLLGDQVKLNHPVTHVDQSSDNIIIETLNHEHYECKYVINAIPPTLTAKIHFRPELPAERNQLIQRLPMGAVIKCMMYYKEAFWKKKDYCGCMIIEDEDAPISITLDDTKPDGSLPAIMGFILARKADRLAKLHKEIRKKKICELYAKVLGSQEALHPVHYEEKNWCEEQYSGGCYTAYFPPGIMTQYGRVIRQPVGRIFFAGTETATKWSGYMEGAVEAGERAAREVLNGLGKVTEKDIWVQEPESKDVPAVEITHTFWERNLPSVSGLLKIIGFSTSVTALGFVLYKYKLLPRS
Description: Suicide inhibition of recombinant human MAO-A using p-tyramine as substrate preincubated for 15 mins followed by substrate addition by Lineweaver-Burk plot analysis.
For the compound `C#CCN(C)[C@H](C)Cc1ccccc1` [SELEGILINE], the “inhibition (INH)” value is “Active”.

The target in another series is T2, Amine oxidase [flavin-containing] B (Homo sapiens, UniProt P27338).
T2 sequence (P27338 whole entry): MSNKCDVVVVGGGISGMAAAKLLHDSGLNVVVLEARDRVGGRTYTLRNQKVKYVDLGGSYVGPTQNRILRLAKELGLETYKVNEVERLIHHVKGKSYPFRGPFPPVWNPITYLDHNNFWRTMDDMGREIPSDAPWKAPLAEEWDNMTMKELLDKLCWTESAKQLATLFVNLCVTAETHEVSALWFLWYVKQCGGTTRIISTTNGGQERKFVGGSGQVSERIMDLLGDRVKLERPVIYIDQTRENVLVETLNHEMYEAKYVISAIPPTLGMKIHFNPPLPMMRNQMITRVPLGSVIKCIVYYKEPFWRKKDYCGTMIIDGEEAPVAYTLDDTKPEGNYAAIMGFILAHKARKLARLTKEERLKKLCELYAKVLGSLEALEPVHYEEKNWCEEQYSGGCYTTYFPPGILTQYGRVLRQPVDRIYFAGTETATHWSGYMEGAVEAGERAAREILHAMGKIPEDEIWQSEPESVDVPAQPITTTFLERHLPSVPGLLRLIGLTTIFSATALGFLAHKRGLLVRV
The series is described as follows: Inhibition of recombinant human MAO-B using p-tyramine as substrate assessed as H2O2 production preincubated for 15 mins followed by substrate addition measured for 15 mins by amplex red assay.
Take `CCOC(=O)N1N=C(c2ccc(O)c(OC)c2)CC1c1ccccc1` (racemic): the Ki came to 201 µM.
With `COc1cc(C2=NN(C(=O)Oc3ccccc3)C(c3ccccc3)C2)ccc1O` (racemic), the inhibitory constant (Ki) stood at 4 µM.
As to `COc1cc(C2=NN(C(N)=S)C(c3ccccc3)C2)ccc1O` (racemic), the inhibitory constant (Ki) was found to be 2.78 µM.
Consider `COc1cc(C2=NN(C(=N)N)C(c3ccccc3)C2)ccc1O` (racemic), for which the inhibitory constant (Ki) came to 201 µM.
`COc1cc(C2=NN(C(=O)c3ccccc3)C(c3ccccc3)C2)ccc1O` (racemic): the inhibitory constant (Ki) turned out to be 41 µM.
`COc1cc(C2=NNC(c3ccccc3)C2)ccc1O` (racemic): the Ki stood at 0.35 µM.
On to `COc1cc(C2=NN(C(=S)Nc3ccccc3)C(c3ccccc3)C2)ccc1O` (racemic), for which the Ki was 15.9 µM.
For `COc1cc(C2=NN(S(=O)(=O)c3ccc(C)cc3)C(c3ccccc3)C2)ccc1O` (racemic), the Ki is 5900 µM.

For a further series, the target named is T1, Amine oxidase [flavin-containing] A. Description: Irreversible inhibition of recombinant human MAO-A using p-tyramine as substrate incubated for 1 hr by centrifugation ultra filtration method. The method, boiled down: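 Reversibility of hMAO-A inhibition assessed by a centrifugation-ultrafiltration method. Enzyme activity was read as H2O2 production from p-tyramine using Amplex Red fluorescence. Compounds were checked for direct reaction with Amplex Red and for resorufin quenching, tested at their maximum concentration against various resorufin concentrations. Racemic compounds were used.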
Turning to `C#CCN(C)[C@H](C)Cc1ccccc1` [SELEGILINE], the “inhibition (INH)” value is on record as “Active”.

A further series shares this target. The series is described as follows: Competitive inhibition of recombinant human MAO-A using p-tyramine as substrate preincubated for 15 mins followed by substrate addition by Lineweaver-Burk plot analysis.
With `CCOC(=O)N1N=C(c2ccc(O)c(OC)c2)CC1c1ccccc1` (racemic), the “inhibition (INH)” value is “Active”.
Take `COc1cc(C2=NN(C(=O)Oc3ccccc3)C(c3ccccc3)C2)ccc1O` (racemic): the “inhibition (INH)” value is “Active”.
As for `COc1cc(C2=NN(C(N)=S)C(c3ccccc3)C2)ccc1O` (racemic), the “inhibition (INH)” value is “Active”.
In the case of `COc1cc(C2=NN(C(=N)N)C(c3ccccc3)C2)ccc1O` (racemic), the “inhibition (INH)” value is “Active”.
For the compound `COc1cc(C2=NN(C(C)=O)C(c3ccccc3)C2)ccc1O` (racemic), the “inhibition (INH)” value is “Active”.
On to `COc1cc(C2=NN(C(=O)c3ccccc3)C(c3ccccc3)C2)ccc1O` (racemic), for which the “inhibition (INH)” value is “Active”.
On the same count and under the same terms, as for `O=C(NCCN1CCOCC1)c1ccc(Cl)cc1` [MOCLOBEMIDE], the entry is “Active”.
Regarding `COc1cc(C2=NNC(c3ccccc3)C2)ccc1O` (racemic), the “inhibition (INH)” value is “Active”.
As for `COc1cc(C2=NN(C(=S)Nc3ccccc3)C(c3ccccc3)C2)ccc1O` (racemic), the “inhibition (INH)” value was “Active”.
The same measure, in the same setting: for `COc1cc(/C=C/C(=O)CC(=O)/C=C/c2ccc(O)c(OC)c2)ccc1O` [CURCUMIN] the value was “Active”; for `COc1cc(C2=NN(S(=O)(=O)c3ccc(C)cc3)C(c3ccccc3)C2)ccc1O` (racemic), “Active”; for `COc1cc(C2=NN(c3ccccc3)C(c3ccccc3)C2)ccc1O` (racemic), “Active”.

The next series shares this target. Description: Inhibition of recombinant human MAO-A using p-tyramine as substrate assessed as H2O2 production preincubated for 15 mins followed by substrate addition measured for 15 mins by amplex red assay. The procedure, abridged: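 H2O2 formed from p-tyramine, a substrate shared by hMAO-A and hMAO-B, was measured with an Amplex Red MAO kit. Compounds were checked for direct reaction with the Amplex Red reagent. They were also checked for resorufin quenching by combining the highest compound concentration with various resorufin concentrations. Protein was determined by Bradford with BSA standard. Values are mean ± SEM of three independent experiments.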
In the case of `CCOC(=O)N1N=C(c2ccc(O)c(OC)c2)CC1c1ccccc1` (racemic), the inhibitory constant (Ki) is 0.44 µM.
As to `COc1cc(C2=NN(C(=O)Oc3ccccc3)C(c3ccccc3)C2)ccc1O` (racemic), the inhibition constant (Ki) was found to be 0.29 µM.
`COc1cc(C2=NN(C(N)=S)C(c3ccccc3)C2)ccc1O` (racemic): the Ki is 2.58 µM.
In the case of `COc1cc(C2=NN(C(=N)N)C(c3ccccc3)C2)ccc1O` (racemic), the inhibitory constant (Ki) is 9.55 µM.
Turning to `COc1cc(C2=NN(C(C)=O)C(c3ccccc3)C2)ccc1O` (racemic), the inhibition constant (Ki) came out at 3.87 µM.
Still for that read-out and setting: for `COc1cc(C2=NN(C(=O)c3ccccc3)C(c3ccccc3)C2)ccc1O` (racemic) the value was 4.25 µM; for `COc1cc(C2=NNC(c3ccccc3)C2)ccc1O` (racemic), 5.02 µM.
For the compound `COc1cc(C2=NN(C(=S)Nc3ccccc3)C(c3ccccc3)C2)ccc1O` (racemic), the Ki turned out to be 0.55 µM.
On to `COc1cc(C2=NN(S(=O)(=O)c3ccc(C)cc3)C(c3ccccc3)C2)ccc1O` (racemic), for which the Ki amounted to 0.06 µM.
Regarding `COc1cc(C2=NN(c3ccccc3)C(c3ccccc3)C2)ccc1O` (racemic), the Ki was 2.16 µM.

The target is the same in a further series. Description: Reversible inhibition of recombinant human MAO-A using p-tyramine as substrate incubated for 1 hr by centrifugation ultra filtration method.
In the case of `CCOC(=O)N1N=C(c2ccc(O)c(OC)c2)CC1c1ccccc1` (racemic), the “inhibition (INH)” value is “Active”.
On to `COc1cc(C2=NN(C(=O)Oc3ccccc3)C(c3ccccc3)C2)ccc1O` (racemic), for which the “inhibition (INH)” value was “Active”.
For the compound `COc1cc(C2=NN(C(N)=S)C(c3ccccc3)C2)ccc1O` (racemic), the “inhibition (INH)” value is recorded as “Active”.
Turning to `COc1cc(C2=NN(C(=N)N)C(c3ccccc3)C2)ccc1O` (racemic), the “inhibition (INH)” value was “Active”.
Turning to `COc1cc(C2=NN(C(C)=O)C(c3ccccc3)C2)ccc1O` (racemic), the “inhibition (INH)” value is given as “Active”.
Still for that read-out and setting: for `COc1cc(C2=NN(C(=O)c3ccccc3)C(c3ccccc3)C2)ccc1O` (racemic) the value was “Active”; for `O=C(NCCN1CCOCC1)c1ccc(Cl)cc1` [MOCLOBEMIDE], “Active”; for `COc1cc(C2=NNC(c3ccccc3)C2)ccc1O` (racemic), “Active”.
On to `COc1cc(C2=NN(C(=S)Nc3ccccc3)C(c3ccccc3)C2)ccc1O` (racemic), for which the “inhibition (INH)” value is on record as “Active”.
On the same count and under the same terms, for `COc1cc(/C=C/C(=O)CC(=O)/C=C/c2ccc(O)c(OC)c2)ccc1O` [CURCUMIN] the value was “Active”; for `COc1cc(C2=NN(S(=O)(=O)c3ccc(C)cc3)C(c3ccccc3)C2)ccc1O` (racemic), “Active”; for `COc1cc(C2=NN(c3ccccc3)C(c3ccccc3)C2)ccc1O` (racemic), “Active”.
